# Measured values: ChEMBL document CHEMBL3045304, “Sesquiterpene lactones with potential use as natural herbicide models. 2. guaianolides” (2000)
# Activity calls are given as the source filed them. The rule behind the calls is not given here.
# Tests used:
# Lepidium sativum [1] = experiment: Inhibition of germination of Lepidium sativum at 0.1 mM or 1 mM after 4 days relative to untreated control
# Allium cepa [2] = experiment: Inhibition of hypocotyl length of Allium cepa cv. Valenciana (onion) at 0.1 mM or 1 mM after 7 days relative to untreated control
# Lactuca sativa [3] = experiment: Inhibition of germination of Lactuca sativa cv. Roman (lettuce) at 0.1 mM or 1 mM after 5 days relative to untreated control; assay type: functional
# Method in brief: (§1)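 Lettuce and tomato seeds, 25 per dish on filter paper, received 5 mL test solution. Incubation was 5 days in the dark at 25 °C, with four replicates per concentration. Solutions were made at 10^-3 or 10^-4 M in 10 mM MES, diluted serially, and adjusted to pH 6.0. Parallel controls were run. Results are % difference from control.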
# Solanum lycopersicum [4] = experiment: Stimulation of hypocotyl length of Solanum lycopersicum cv. Tres Cantos (tomato) at 0.1 mM or 1 mM after 5 days relative to untreated control; assay type: functional
# Method in brief: as §1
# Solanum lycopersicum [5] = experiment: Inhibition of hypocotyl length of Solanum lycopersicum cv. Tres Cantos (tomato) at 0.1 mM or 1 mM after 5 days relative to untreated control; assay type: functional
# Method in brief: as §1
# Lactuca sativa [6] = experiment: Stimulation of germination of Lactuca sativa cv. Roman (lettuce) at 0.1 mM or 1 mM after 5 days relative to untreated control; assay type: functional
# Method in brief: as §1
# Triticum aestivum [7] = experiment: Inhibition of root length of Triticum aestivum cv. Cortex (wheat) at 0.1 mM or 1 mM after 5 days relative to untreated control; assay type: functional
# Method in brief: (§2)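 Wheat: 10 seeds per dish on filter paper with 5 mL test solution, 5 days in the dark at 25 °C, 10 replicates per concentration. Stock test solutions were 10^-3 or 10^-4 M in 10 mM MES, with lower levels made by dilution, all at pH 6.0. Parallel controls were run. Output is % difference from control.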
# Lepidium sativum [8] = experiment: Stimulation of hypocotyl length of Lepidium sativum at 0.1 mM or 1 mM after 5 days relative to untreated control; assay type: functional
# Lactuca sativa [9] = experiment: Stimulation of root length of Lactuca sativa cv. Roman (lettuce) at 0.1 mM or 1 mM after 5 days relative to untreated control; assay type: functional
# Method in brief: as §1
# Lactuca sativa [10] = experiment: Inhibition of root length of Lactuca sativa cv. Roman (lettuce) at 0.1 mM or 1 mM after 5 days relative to untreated control; assay type: functional
# Method in brief: as §1
# Lepidium sativum [11] = experiment: Inhibition of root length of Lepidium sativum at 0.1 mM or 1 mM after 4 days relative to untreated control
# Lepidium sativum [12] = experiment: Stimulation of root length of Lepidium sativum at 0.1 mM or 1 mM after 5 days relative to untreated control; assay type: functional
# Solanum lycopersicum [13] = experiment: Stimulation of root length of Solanum lycopersicum cv. Tres Cantos (tomato) at 0.1 mM or 1 mM after 5 days relative to untreated control; assay type: functional
# Method in brief: as §1
# Triticum aestivum [14] = experiment: Stimulation of germination of Triticum aestivum cv. Cortex (wheat) at 0.1 mM or 1 mM after 5 days relative to untreated control; assay type: functional
# Method in brief: as §2
# Lactuca sativa [15] = experiment: Inhibition of hypocotyl length of Lactuca sativa cv. Roman (lettuce) at 0.1 mM or 1 mM after 5 days relative to untreated control; assay type: functional
# Method in brief: as §1
# Allium cepa [16] = experiment: Stimulation of root length of Allium cepa cv. Valenciana (onion) at 0.1 mM or 1 mM after 7 days relative to untreated control
# Triticum aestivum [17] = experiment: Inhibition of germination of Triticum aestivum cv. Cortex (wheat) at 0.1 mM or 1 mM after 5 days relative to untreated control; assay type: functional
# Method in brief: as §2
# Allium cepa [18] = experiment: Inhibition of germination of Allium cepa cv. Valenciana (onion) at 0.1 mM or 1 mM after 5 days relative to untreated control; assay type: functional
# Triticum aestivum [19] = experiment: Stimulation of root length of Triticum aestivum cv. Cortex (wheat) at 0.1 mM or 1 mM after 5 days relative to untreated control; assay type: functional
# Method in brief: as §2
# Solanum lycopersicum [20] = experiment: Inhibition of germination of Solanum lycopersicum cv. Tres Cantos (tomato) at 0.1 mM or 1 mM after 5 days relative to untreated control; assay type: functional
# Method in brief: as §1
# Allium cepa [21] = experiment: Stimulation of germination of Allium cepa cv. Valenciana (onion) at 0.1 mM or 1 mM after 5 days relative to untreated control; assay type: functional
# Triticum aestivum [22] = experiment: Inhibition of hypocotyl length of Triticum aestivum cv. Cortex (wheat) at 0.1 mM or 1 mM after 5 days relative to untreated control; assay type: functional
# Method in brief: as §2
# Lactuca sativa [23] = experiment: Stimulation of hypocotyl length of Lactuca sativa cv. Roman (lettuce) at 0.1 mM or 1 mM after 5 days relative to untreated control; assay type: functional
# Method in brief: as §1
# Lepidium sativum [24] = experiment: Inhibition of hypocotyl length of Lepidium sativum at 0.1 mM or 1 mM after 5 days relative to untreated control; assay type: functional
# Triticum aestivum [25] = experiment: Stimulation of hypocotyl length of Triticum aestivum cv. Cortex (wheat) at 0.1 mM or 1 mM after 5 days relative to untreated control; assay type: functional
# Method in brief: as §2
# Allium cepa [26] = experiment: Stimulation of hypocotyl length of Allium cepa cv. Valenciana (onion) at 0.1 mM or 1 mM after 7 days relative to untreated control
# Allium cepa [27] = experiment: Inhibition of root length of Allium cepa cv. Valenciana (onion) at 0.1 mM or 1 mM after 5 days relative to untreated control; assay type: functional
# Solanum lycopersicum [28] = experiment: Inhibition of root length of Solanum lycopersicum cv. Tres Cantos (tomato) at 0.1 mM or 1 mM after 5 days relative to untreated control; assay type: functional
# Method in brief: as §1
# Solanum lycopersicum [29] = experiment: Stimulation of germination of Solanum lycopersicum cv. Tres Cantos (tomato) at 0.1 mM or 1 mM after 5 days relative to untreated control; assay type: functional
# Method in brief: as §1
structure (smiles),measurement,setting,value
C=C1CC[C@H]2C(=C)CC[C@@H]3[C@H](OC(=O)[C@]3(O)CO)[C@@H]12,Activity,Lepidium sativum [1],inactive
same,inhibition,Lepidium sativum [1],inactive
same,inhibition,Allium cepa [2],inactive
same,inhibition,Lactuca sativa [3],inactive
same,Activity,Solanum lycopersicum [4],inactive
same,inhibition,Solanum lycopersicum [5],inactive
same,Activity,Lactuca sativa [6],inactive
same,inhibition,Triticum aestivum [7],inactive
same,Activity,Lepidium sativum [8],inactive
same,Activity,Lactuca sativa [9],inactive
same,inhibition,Lactuca sativa [10],inactive
same,inhibition,Lepidium sativum [11],inactive
same,Activity,Lepidium sativum [12],inactive
same,Activity,Solanum lycopersicum [13],inactive
same,Activity,Triticum aestivum [14],<20%
same,inhibition (INH),Lactuca sativa [15],<20%
same,Activity,Allium cepa [16],inactive
same,inhibition (INH),Triticum aestivum [17],<20%
same,inhibition,Allium cepa [18],inactive
same,Activity,Triticum aestivum [19],inactive
same,inhibition (INH),Solanum lycopersicum [20],<20%
same,Activity,Allium cepa [21],inactive
same,inhibition,Triticum aestivum [22],inactive
same,Activity,Lactuca sativa [23],<20%
same,inhibition,Lepidium sativum [24],inactive
same,Activity,Triticum aestivum [25],inactive
same,Activity,Allium cepa [26],inactive
same,inhibition,Allium cepa [27],inactive
same,inhibition,Solanum lycopersicum [28],inactive
same,Activity,Solanum lycopersicum [29],<20%
